Experimental data: ChEMBL document CHEMBL3244281, “Antiviral activity of some beta-diketones. 3. Aryl bis(beta-diketones). Antiherpetic activity” (1978)
Converted amounts (≈) assume the structure as drawn. The source made the active and inactive calls. No cut-off for these calls is given here.

Experiments:
Human alphaherpesvirus 2 [1] = test: Antiviral activity against HSV2 Curtis infected in monkey BSC-1 cells assessed as reduction of plaque formation at 2 ug/ml after 4 days using crystal violet staining relative to control; type: functional; conditions: Human alphaherpesvirus 2, Curtis, BSC-1, in Primates, 96 h
Outline: (§1)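 BSC-1 monolayers, 4 days old and confluent, were infected with 20-60 PFU in MEM + 2% FCS. They were overlaid with agar (1% ionagar + 2× M-199 + 5% FCS) containing compound, four flasks per condition. Uninfected monolayers with compound served as controls. Flasks were incubated inverted at 37 °C for 4 days, formalin-fixed overnight at 4 °C and crystal violet-stained. Mean plaque count gave % reduction versus infected untreated cultures.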

Human alphaherpesvirus 2 [2] = test: Antiviral activity against HSV2 Curtis infected in monkey BSC-1 cells assessed as reduction of plaque formation at 4 ug/ml after 4 days using crystal violet staining relative to control; type: functional; conditions: Human alphaherpesvirus 2, Curtis, BSC-1, in Primates, 96 h; outline: as §1
Human alphaherpesvirus 1 [3] = test: Antiviral activity against HSV1 Sheely infected in monkey BSC-1 cells assessed as reduction of plaque formation at 4 ug/ml after 4 days using crystal violet staining relative to control; type: functional; conditions: Human alphaherpesvirus 1, Sheely, BSC-1, in Primates, 96 h; outline: as §1
Human alphaherpesvirus 1 [4] = test: Antiviral activity against HSV1 Sheely infected in monkey BSC-1 cells assessed as reduction of plaque formation at 3 ug/ml after 4 days using crystal violet staining relative to control; type: functional; conditions: Human alphaherpesvirus 1, Sheely, BSC-1, in Primates, 96 h; outline: as §1
Human alphaherpesvirus 1 [5] = test: Antiviral activity against HSV1; type: functional
Human alphaherpesvirus 1 [6] = test: Antiviral activity against HSV1 Sheely infected in monkey BSC-1 cells assessed as reduction of plaque formation at 2 ug/ml after 4 days using crystal violet staining relative to control; type: functional; conditions: Human alphaherpesvirus 1, Sheely, BSC-1, in Primates, 96 h; outline: as §1
Human alphaherpesvirus 2 [7] = test: Antiviral activity against HSV2 Curtis infected in monkey BSC-1 cells assessed as reduction of plaque formation at 3 ug/ml after 4 days using crystal violet staining relative to control; type: functional; conditions: Human alphaherpesvirus 2, Curtis, BSC-1, 96 h; outline: as §1
Human alphaherpesvirus 1 [8] = test: Antiherpetic activity against HSV1 AA infected in guinea pig skin assessed as reduction of scab formation at 2% administered 24 hrs after infection as vanishing cream base daily 5 times for 4 days; type: functional, organism-based
Outline: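 Guinea pigs had HSV-1 applied to shaved, epilated flanks: 0.1 mL tissue-culture virus (titer 10^6.25 TCID50) driven in by multiple vaccination-gun punctures. A 2% vanishing-cream preparation was applied topically from 24 h postinfection, five times daily for 4 days. Placebo-treated animals served as controls. Two scorers rated vesicles and followed lesions and scabbing to day 7.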

Human alphaherpesvirus 2 [9] = test: Antiviral activity against HSV2

| Structure (SMILES) | MIC (Human alphaherpesvirus 1 [5]) | MIC (Human alphaherpesvirus 2 [9]) | other results |
| --- | --- | --- | --- |
| CCC(=O)C(CCCCCCOc1ccc(OCCCCCCC(C(=O)CC)C(=O)CC)cc1)C(=O)CC | 6 µg/mL (≈ 11.3 µM) | – | inhibition at 2 µg/mL (Human alphaherpesvirus 2 [1]): 18%; inhibition at 4 µg/mL (Human alphaherpesvirus 2 [2]): 93%; inhibition at 4 µg/mL (Human alphaherpesvirus 1 [3]): 89%; inhibition at 3 µg/mL (Human alphaherpesvirus 1 [4]): 43%; inhibition at 2 µg/mL (Human alphaherpesvirus 1 [6]): 21%; inhibition at 3 µg/mL (Human alphaherpesvirus 2 [7]): 59%; Activity (Human alphaherpesvirus 1 [8]): Active |
| CCC(=O)C(CCCCOc1ccc(OCCCC(C(=O)CC)C(=O)CC)cc1)C(=O)CC | – | inactive | – |
| CCC(=O)C(CCCOc1ccc(OCCCC(C(=O)CC)C(=O)CC)cc1)C(=O)CC | – | inactive | – |
| CCC(=O)C(CCCCCCCCOc1ccc(OCCCCCCCCC(C(=O)CC)C(=O)CC)cc1)C(=O)CC | – | inactive | – |
| CCC(=O)C(CCCCCCOc1ccc(OCCCCCCC(C(=O)CC)C(=O)CC)c(C)c1)C(=O)CC | 25 µg/mL (≈ 45.9 µM) | – | – |
| CCC(=O)C(CCCCCCOc1cc(Cl)c(OCCCCCCC(C(=O)CC)C(=O)CC)cc1Cl)C(=O)CC | 6 µg/mL (≈ 10 µM) | – | – |
| CCC(=O)C(CCCCCOc1ccc(OCCCCC(C(=O)CC)C(=O)CC)cc1)C(=O)CC | – | inactive | – |
| CCC(=O)C(CCCCCCCOc1ccc(OCCCCCCCC(C(=O)CC)C(=O)CC)cc1)C(=O)CC | 25 µg/mL (≈ 44.7 µM) | – | – |
| CCC(=O)C(CCCCCCOc1ccc(OCCCCCCC(C(=O)CC)C(=O)CC)c(Cl)c1)C(=O)CC | 6 µg/mL (≈ 10.6 µM) | – | – |
| CCC(=O)C(CCCCCCOc1cccc(OCCCCCCC(C(=O)CC)C(=O)CC)c1)C(=O)CC | 12 µg/mL (≈ 22.6 µM) | – | – |
| CCC(=O)C(CCCCOc1ccc(OCCCCC(C(=O)CC)C(=O)CC)cc1)C(=O)CC | 3 µg/mL (≈ 6.32 µM) | – | – |
| CCC(=O)C(CCCCCOc1ccc(OCCCCCC(C(=O)CC)C(=O)CC)cc1)C(=O)CC | 3 µg/mL (≈ 5.97 µM) | – | – |
